The M2OR odorant receptor database

Columns and labels:
Conditions in all cases: stereoisomer not certain
[1] = system: O10Q1 Q10R E12D
Method in brief: (§1)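 Assay methods differ from source to source, frequently being transient luciferase assays in mammalian cell lines. For each receptor–molecule pair, the label responsive (active) applies when the original authors judged the measured signal statistically different from baseline, and non-responsive (inactive) applies otherwise.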

[2] = system: O10R2 I170L
Chain of O10R2 I170L (as listed by the source, stated change not applied): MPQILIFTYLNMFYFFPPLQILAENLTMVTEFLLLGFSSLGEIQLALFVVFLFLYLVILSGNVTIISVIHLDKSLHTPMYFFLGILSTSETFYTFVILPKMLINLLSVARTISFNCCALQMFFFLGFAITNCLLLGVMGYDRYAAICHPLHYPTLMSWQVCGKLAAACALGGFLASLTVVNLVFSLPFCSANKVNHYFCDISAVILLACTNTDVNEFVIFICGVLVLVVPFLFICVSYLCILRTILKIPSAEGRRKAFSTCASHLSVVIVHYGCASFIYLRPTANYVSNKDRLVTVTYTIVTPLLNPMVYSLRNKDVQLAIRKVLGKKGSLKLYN
Method in brief: as §1

[3] = system: O10T2 I137M
Chain of O10T2 I137M (as listed by the source, stated change not applied): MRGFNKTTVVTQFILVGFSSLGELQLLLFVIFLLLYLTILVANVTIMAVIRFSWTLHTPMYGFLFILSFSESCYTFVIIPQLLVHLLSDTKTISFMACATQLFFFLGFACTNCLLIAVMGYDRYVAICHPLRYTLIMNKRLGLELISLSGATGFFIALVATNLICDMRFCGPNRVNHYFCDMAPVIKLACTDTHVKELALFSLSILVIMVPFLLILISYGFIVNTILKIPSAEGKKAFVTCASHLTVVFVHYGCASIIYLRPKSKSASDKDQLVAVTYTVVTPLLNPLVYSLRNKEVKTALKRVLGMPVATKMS
Method in brief: as §1

[4] = system: O10V1 Q123R
Chain of O10V1 Q123R (as listed by the source, stated change not applied): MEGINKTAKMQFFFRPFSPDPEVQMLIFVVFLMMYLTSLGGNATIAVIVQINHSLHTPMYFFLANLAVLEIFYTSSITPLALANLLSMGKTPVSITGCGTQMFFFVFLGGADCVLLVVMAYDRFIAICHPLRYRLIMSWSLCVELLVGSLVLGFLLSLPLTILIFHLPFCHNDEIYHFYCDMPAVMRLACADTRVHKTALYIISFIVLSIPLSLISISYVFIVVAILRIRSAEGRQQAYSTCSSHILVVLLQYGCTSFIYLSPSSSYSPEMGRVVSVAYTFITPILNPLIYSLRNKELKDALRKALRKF
Method in brief: as §1

[5] = system: O10X1 N4T R181S
Method in brief: as §1

[6] = system: O11G2 F3I I99N V116I
Method in brief: as §1

[7] = system: O11H1 M240V
Chain of O11H1 M240V (as listed by the source, stated change not applied): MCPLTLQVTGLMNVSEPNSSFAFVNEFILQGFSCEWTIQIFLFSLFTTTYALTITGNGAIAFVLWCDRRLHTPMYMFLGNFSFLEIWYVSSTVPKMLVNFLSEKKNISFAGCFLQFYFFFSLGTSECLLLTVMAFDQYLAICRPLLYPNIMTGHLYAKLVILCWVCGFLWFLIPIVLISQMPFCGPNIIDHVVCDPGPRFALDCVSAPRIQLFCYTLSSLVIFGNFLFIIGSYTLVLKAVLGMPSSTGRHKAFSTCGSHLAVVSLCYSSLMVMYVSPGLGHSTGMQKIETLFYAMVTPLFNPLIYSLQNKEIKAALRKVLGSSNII
Method in brief: as §1

[8] = system: O11H6 I107T
Chain of O11H6 I107T (as listed by the source, stated change not applied): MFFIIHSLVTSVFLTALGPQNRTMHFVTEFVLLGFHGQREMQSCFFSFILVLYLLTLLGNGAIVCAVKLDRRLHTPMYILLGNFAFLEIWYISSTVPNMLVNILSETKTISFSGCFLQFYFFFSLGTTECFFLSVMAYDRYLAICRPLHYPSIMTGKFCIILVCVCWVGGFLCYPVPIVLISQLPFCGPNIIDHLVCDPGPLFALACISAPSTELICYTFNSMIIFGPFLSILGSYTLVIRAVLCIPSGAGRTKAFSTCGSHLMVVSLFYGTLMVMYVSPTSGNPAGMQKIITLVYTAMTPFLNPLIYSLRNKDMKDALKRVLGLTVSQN
Method in brief: as §1

[9] = system: O11HC C156Y V240M
Method in brief: as §1

[10] = system: O12D2 S104F
Chain of O12D2 S104F (as listed by the source, stated change not applied): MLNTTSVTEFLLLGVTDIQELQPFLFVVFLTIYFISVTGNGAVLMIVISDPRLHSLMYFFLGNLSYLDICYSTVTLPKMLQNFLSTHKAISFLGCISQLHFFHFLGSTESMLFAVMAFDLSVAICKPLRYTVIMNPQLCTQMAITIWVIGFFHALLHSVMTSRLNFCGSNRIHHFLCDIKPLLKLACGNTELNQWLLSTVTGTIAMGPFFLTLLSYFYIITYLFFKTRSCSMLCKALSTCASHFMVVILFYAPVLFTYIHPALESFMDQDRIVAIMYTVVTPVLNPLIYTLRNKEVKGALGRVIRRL
Method in brief: as §1

[11] = system: O13C2 H6Q
Chain of O13C2 H6Q (as listed by the source): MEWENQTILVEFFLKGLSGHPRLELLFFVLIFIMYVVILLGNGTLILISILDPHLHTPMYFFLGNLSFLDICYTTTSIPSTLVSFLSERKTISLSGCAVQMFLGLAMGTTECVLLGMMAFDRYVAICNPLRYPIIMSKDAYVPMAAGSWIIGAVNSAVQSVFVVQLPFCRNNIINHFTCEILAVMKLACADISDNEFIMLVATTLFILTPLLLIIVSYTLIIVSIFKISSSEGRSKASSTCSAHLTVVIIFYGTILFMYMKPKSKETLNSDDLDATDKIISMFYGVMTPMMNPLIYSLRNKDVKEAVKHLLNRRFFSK
Method in brief: as §1

[12] = system: O13C8 A19D
Chain of O13C8 A19D (as listed by the source, stated change not applied): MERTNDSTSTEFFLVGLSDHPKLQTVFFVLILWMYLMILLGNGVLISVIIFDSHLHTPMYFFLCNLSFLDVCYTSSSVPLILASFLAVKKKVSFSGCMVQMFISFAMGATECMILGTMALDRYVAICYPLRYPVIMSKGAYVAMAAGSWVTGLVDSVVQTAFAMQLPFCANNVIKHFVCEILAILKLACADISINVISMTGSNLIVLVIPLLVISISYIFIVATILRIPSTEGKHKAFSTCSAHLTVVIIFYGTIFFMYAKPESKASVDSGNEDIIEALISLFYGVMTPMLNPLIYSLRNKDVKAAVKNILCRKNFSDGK
Method in brief: as §1

[13] = system: O13C9 H17L V19G L23H
Method in brief: as §1

[14] = system: O13C9 Q6H
Chain of O13C9 Q6H (as listed by the source): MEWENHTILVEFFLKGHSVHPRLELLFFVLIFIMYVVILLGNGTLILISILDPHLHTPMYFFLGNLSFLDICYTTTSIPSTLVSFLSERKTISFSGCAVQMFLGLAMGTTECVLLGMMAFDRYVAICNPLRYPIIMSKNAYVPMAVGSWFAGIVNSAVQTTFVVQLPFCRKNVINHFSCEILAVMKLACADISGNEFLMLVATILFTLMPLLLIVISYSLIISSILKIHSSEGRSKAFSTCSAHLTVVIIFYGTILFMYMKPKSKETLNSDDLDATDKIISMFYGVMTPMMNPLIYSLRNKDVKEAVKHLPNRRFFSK
Method in brief: as §1

[15] = system: O13F1 F18S T254M
Method in brief: as §1

[16] = system: O13F1 F18S
Chain of O13F1 F18S (as listed by the source, stated change not applied): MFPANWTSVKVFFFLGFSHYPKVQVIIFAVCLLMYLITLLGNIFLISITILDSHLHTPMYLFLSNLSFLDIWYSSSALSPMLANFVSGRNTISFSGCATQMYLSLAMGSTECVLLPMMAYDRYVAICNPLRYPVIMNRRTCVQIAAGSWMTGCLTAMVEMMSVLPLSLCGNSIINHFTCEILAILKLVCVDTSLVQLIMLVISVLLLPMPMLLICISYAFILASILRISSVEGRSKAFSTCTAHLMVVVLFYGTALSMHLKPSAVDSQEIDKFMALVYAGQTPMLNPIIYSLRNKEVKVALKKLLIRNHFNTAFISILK
Method in brief: as §1

[17] = system: O13G1 K46I M146L
Method in brief: as §1

[18] = system: O13G1
Chain of O13G1 (as listed by the source): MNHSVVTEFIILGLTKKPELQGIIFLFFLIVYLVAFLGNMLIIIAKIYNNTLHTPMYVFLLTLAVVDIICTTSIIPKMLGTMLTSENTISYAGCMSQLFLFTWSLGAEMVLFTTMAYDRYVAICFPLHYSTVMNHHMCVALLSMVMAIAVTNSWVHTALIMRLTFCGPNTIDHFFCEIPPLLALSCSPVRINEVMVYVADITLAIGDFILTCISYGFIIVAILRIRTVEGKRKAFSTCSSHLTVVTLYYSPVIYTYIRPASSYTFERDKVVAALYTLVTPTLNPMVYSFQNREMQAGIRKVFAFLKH
Method in brief: as §1

[19] = system: O13H1 Y266S
Chain of O13H1 Y266S (as listed by the source, stated change not applied): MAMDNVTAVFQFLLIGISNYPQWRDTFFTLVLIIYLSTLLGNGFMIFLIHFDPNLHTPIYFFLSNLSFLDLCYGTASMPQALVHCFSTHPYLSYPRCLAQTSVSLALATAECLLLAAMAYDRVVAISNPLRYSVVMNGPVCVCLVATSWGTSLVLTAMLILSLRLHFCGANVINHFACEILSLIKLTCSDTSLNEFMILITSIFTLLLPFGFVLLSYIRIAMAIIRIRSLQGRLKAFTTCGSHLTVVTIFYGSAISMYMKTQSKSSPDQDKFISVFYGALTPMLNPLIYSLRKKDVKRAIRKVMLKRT
Method in brief: as §1

[20] = system: O13J1
Chain of O13J1 (as listed by the source): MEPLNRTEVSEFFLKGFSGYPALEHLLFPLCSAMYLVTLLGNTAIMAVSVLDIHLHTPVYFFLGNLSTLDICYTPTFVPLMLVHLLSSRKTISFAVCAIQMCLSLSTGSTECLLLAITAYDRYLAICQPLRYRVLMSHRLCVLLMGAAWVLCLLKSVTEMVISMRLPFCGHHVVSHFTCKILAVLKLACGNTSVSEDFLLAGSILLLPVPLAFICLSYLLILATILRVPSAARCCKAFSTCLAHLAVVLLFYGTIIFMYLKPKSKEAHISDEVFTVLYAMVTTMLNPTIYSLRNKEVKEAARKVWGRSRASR
Method in brief: as §1

Measured: odorant receptor agonist call

C=CCOC(=O)Cc1ccccc1
inactive: all assays above
